Assay results taken from ChEMBL document CHEMBL3808393, “Discovery of Potent and Selective Agonists of δ Opioid Receptor by Revisiting the "Message-Address" Concept” (ACS Med Chem Lett, 2016).

Tests used:
[1] = molecular target: T1, Mu-type opioid receptor (Homo sapiens, UniProt P35372); assay: Displacement of [3H]DAMGO from human MOR expressed in CHO cell membranes after 60 mins
[2] = molecular target: T2, Delta-type opioid receptor (Homo sapiens, UniProt P41143); assay: Displacement of [3H]DPDPE from human DOR expressed in CHO cell membranes at 1 uM after 60 mins
Summary of the method: (§1)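 Competitive radioligand inhibition binding. […] DOR used [3H]DPDPE on membranes of CHO cells expressing human DOR. KOR used [3H]U69593 on CHO cells expressing human KOR. […] Each compound was run three times, mean ± SEM.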

[3] = molecular target: T3, Kappa-type opioid receptor (Homo sapiens, UniProt P41145); assay: Displacement of [3H]U69593 from human KOR expressed in CHO cell membranes after 60 mins
[4] = molecular target: T3, Kappa-type opioid receptor; assay: Displacement of [3H]U69593 from human KOR expressed in CHO cell membranes at 1 uM after 60 mins; summary of the method: as §1
[5] = molecular target: T2, Delta-type opioid receptor; assay: Displacement of [3H]DPDPE from human DOR expressed in CHO cell membranes after 60 mins
[6] = molecular target: T2, Delta-type opioid receptor; assay: Agonist activity at human DOR expressed in CHO cell membranes after 60 mins by [35S]GTP-gamma-S binding assay
Summary of the method: (§2)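 Receptor activation by standard [35S]GTP-γ-S binding. Each compound was assayed three times and reported as mean ± SEM.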

[7] = molecular target: T1, Mu-type opioid receptor; assay: Displacement of [3H]DAMGO from human MOR expressed in CHO cell membranes at 1 uM after 60 mins
[8] = molecular target: T1, Mu-type opioid receptor; assay: Agonist activity at human MOR expressed in CHO cell membranes after 60 mins by [35S]GTP-gamma-S binding assay
Summary of the method: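 [35S]GTP-γ-S binding read-out of G-protein activation. Each compound assayed three times, with values given as mean ± standard error of the mean.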

[9] = molecular target: T3, Kappa-type opioid receptor; assay: Agonist activity at human KOR expressed in CHO cell membranes after 60 mins by [35S]GTP-gamma-S binding assay; summary of the method: as §2

T1 sequence (P35372 whole entry): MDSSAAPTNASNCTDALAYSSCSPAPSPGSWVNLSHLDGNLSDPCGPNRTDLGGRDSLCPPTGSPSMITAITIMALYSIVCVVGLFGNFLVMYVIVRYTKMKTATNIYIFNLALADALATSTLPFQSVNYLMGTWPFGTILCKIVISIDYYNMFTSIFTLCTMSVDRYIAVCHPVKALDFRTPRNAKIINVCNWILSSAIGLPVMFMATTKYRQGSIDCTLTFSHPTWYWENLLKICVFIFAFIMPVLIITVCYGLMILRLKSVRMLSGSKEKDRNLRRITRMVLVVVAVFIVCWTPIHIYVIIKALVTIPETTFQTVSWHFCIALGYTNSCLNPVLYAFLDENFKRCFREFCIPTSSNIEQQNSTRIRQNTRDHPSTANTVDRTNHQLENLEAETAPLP
T3 sequence (P41145 whole entry): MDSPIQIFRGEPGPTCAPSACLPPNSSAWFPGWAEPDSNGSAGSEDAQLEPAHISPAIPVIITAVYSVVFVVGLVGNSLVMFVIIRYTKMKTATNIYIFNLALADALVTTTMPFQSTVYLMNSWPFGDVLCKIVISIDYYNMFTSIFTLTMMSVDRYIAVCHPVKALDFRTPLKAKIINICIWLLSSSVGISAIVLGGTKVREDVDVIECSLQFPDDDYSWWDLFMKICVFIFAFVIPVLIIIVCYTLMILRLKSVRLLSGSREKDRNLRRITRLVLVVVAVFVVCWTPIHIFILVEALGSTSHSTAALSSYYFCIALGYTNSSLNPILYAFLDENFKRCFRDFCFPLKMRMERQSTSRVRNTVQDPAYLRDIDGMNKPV
T2 sequence (P41143 whole entry): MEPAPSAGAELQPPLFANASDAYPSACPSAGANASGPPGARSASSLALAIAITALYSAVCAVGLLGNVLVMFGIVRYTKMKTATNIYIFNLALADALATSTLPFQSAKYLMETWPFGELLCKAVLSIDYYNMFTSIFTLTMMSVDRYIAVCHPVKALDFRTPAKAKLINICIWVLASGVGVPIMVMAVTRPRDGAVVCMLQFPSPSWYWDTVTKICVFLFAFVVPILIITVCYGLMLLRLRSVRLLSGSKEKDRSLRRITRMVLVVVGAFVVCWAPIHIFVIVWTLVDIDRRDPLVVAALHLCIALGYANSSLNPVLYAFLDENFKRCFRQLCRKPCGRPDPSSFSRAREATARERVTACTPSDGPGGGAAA

Row | Structure (SMILES) | Ki [1] [µM] | Ki [3] [µM] | Ki [5] [µM] | further results
1 | COc1ccc(-c2ccc3c(c2)CC[C@H](CN(C)C)[C@@]3(O)c2cccc(O)c2)cc1 | > 10 | > 10 |  | inhibition [2]: 32%
2 | COc1cccc([C@@]2(O)c3ccc(-c4ccccc4C)cc3CC[C@@H]2CN(C)C)c1 | > 10 |  |  | inhibition [2]: 13%; inhibition [4]: 16.2%
3 | COc1cccc(-c2ccc3c(c2)CC[C@H](CN(C)C)[C@@]3(O)c2cccc(OC)c2)c1 | > 10 | > 10 | > 10 | 
4 | CN(C)C[C@H]1CCc2cc(-c3ccc(Cl)cc3)ccc2[C@]1(O)c1cccc(O)c1 | > 10 |  |  | inhibition [2]: 17%; inhibition [4]: 8.9%
5 | COc1ccc(-c2ccc3c(c2)CC[C@H](CN(C)C)[C@@]3(O)c2cccc(OC)c2)cc1 | > 10 | > 10 | > 10 | 
6 | COc1cccc([C@@]2(O)c3ccc(-c4ccc(Cl)c(Cl)c4)cc3CC[C@@H]2CN(C)C)c1 | > 10 | > 10 | > 10 | 
7 | COc1cccc([C@@]2(O)c3ccc(-c4ccc(Cl)cc4)cc3CC[C@@H]2CN(C)C)c1 | > 10 | > 10 | > 10 | 
8 | COc1cccc(-c2ccc3c(c2)CC[C@H](CN(C)C)[C@@]3(O)c2cccc(O)c2)c1 | > 10 |  |  | inhibition [2]: 43%; inhibition [4]: 15%
9 | CN(C)C[C@H]1CCc2cc(-c3ccccc3F)ccc2[C@]1(O)c1cccc(O)c1 | > 10 | > 10 | 0.72 | EC50 [6]: 1.6 µM; Emax [6]: 172%
10 | CN(C)C[C@H]1CCc2cc(-c3ccccc3Cl)ccc2[C@]1(O)c1cccc(O)c1 | > 10 | > 10 | 0.16 | EC50 [6]: 0.95 µM; Emax [6]: 216%
11 | COc1cccc([C@@]2(O)CCCC[C@@H]2CN(C)C)c1 (racemic) [(R,R)-TRAMADOL] |  | > 10 | > 10 | inhibition [7]: 9.6%
12 | COc1ccccc1-c1ccc2c(c1)CC[C@H](CN(C)C)[C@@]2(O)c1cccc(O)c1 | > 10 |  | 0.0047 | inhibition [4]: 17.7%; EC50 [6]: 0.0093 µM; Emax [6]: 230%
13 | COc1cccc([C@@]2(O)c3ccc(-c4ccccc4OC)cc3CC[C@@H]2CN(C)C)c1 | > 10 | > 10 |  | inhibition [2]: 37.9%
14 | COc1ccccc1-c1ccc2c(c1)CCC(CN(C)C)C2(O)c1cccc(O)c1 (single isomer, unassigned; (-)) [listing 1 of 2 here] |  |  |  | Emax [6]: 205%
15 | CN(C)C[C@H]1CCCC[C@]1(O)c1cccc(O)c1 (racemic) [O-DESMETHYL TRAMADOL] |  | > 10 | > 10 | Emax [8]: 220%
16 | CN(C)C[C@H]1CCc2cc(-c3ccccc3OC(F)(F)F)ccc2[C@]1(O)c1cccc(O)c1 | > 10 | > 10 | 0.26 | EC50 [6]: 1 µM; Emax [6]: 215%
17 | COc1cccc([C@@]2(O)c3ccc(-c4ccc(C(F)(F)F)cc4)cc3CC[C@@H]2CN(C)C)c1 | > 10 | > 10 | > 10 | 
18 | COc1ccccc1-c1ccc2c(c1)CCC(CN(C)C)C2(O)c1cccc(O)c1 (single isomer, unassigned; (-)) [listing 2 of 2 here] | > 10 | > 10 | 0.0027 | EC50 [6]: 0.0026 µM
19 | CN(C)C[C@H]1CCc2cc(-c3ccccc3C(F)(F)F)ccc2[C@]1(O)c1cccc(O)c1 | > 10 | > 10 | 0.065 | EC50 [6]: 0.9 µM; Emax [6]: 217%
20 | COc1ccccc1-c1ccc2c(c1)CCC(CN(C)C)C2(O)c1cccc(O)c1 (single isomer, unassigned; (+)) |  |  | > 10 | Ki ([1]; cho): > 10 µM; Ki ([3]; cho): > 10 µM
21 | CN(C)C[C@H]1CCc2cc(-c3ccc(Cl)c(Cl)c3)ccc2[C@]1(O)c1cccc(O)c1 | > 10 | > 10 | > 10 | 
22 | Cc1ccccc1-c1ccc2c(c1)CC[C@H](CN(C)C)[C@@]2(O)c1cccc(O)c1 | > 10 | > 10 | 0.14 | EC50 [6]: 0.49 µM; Emax [6]: 199%
23 | CN(C)C[C@H]1CCc2cc(-c3ccc(C(F)(F)F)cc3)ccc2[C@]1(O)c1cccc(O)c1 | > 10 | > 10 | > 10 | 
24 | CN(C)C[C@H]1CCc2cc(-c3ccccc3)ccc2[C@]1(O)c1cccc(O)c1 |  | 0.14 |  | inhibition [7]: 20%; inhibition [2]: 22%; EC50 [9]: 0.58 µM; Emax [9]: 187%
25 | COc1cccc([C@@]2(O)c3ccc(-c4ccccc4)cc3CC[C@@H]2CN(C)C)c1 | > 10 |  | > 10 | inhibition [4]: 37%
